In ChEMBL document CHEMBL3526062, “Role of human UDP-glucuronosyltransferases in the biotransformation of the triazoloacridinone and imidazoacridinone antitumor agents C-1305 and C-1311: highly selective substrates for UGT1A10” (Drug Metab Dispos, 2012):

What was measured:
[1] = target: T1, UDP-glucuronosyltransferase 1A10 (Homo sapiens, UniProt Q9HAW8); test: Activity of human recombinant UGT1A10 expressed in baculovirus-infected Sf9 cells assessed as metabolite formation at 200 uM after 60 mins by HPLC analysis; type: ADME; conditions: sf9, 1 h
T1 sequence (Q9HAW8 whole entry): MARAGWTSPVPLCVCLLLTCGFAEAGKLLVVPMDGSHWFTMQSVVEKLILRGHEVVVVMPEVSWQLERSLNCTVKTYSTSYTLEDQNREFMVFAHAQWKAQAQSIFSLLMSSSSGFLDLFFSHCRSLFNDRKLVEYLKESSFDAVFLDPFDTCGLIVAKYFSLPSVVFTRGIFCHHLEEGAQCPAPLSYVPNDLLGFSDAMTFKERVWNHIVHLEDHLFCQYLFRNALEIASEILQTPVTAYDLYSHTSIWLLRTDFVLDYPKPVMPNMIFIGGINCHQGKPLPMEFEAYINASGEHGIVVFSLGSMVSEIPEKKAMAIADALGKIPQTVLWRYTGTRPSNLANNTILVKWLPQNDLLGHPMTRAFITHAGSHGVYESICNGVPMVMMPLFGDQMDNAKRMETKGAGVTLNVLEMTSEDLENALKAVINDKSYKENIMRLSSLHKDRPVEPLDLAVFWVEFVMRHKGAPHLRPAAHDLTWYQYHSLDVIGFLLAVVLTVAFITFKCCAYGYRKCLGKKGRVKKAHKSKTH
How it was run: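 Protein (5 μg UGT1A10 or microsomal) incubated with 0.2 mM substrate and 3 mM UDP-GlcUA, 60 min. HPLC on C18 at 25°C with a 15–80% methanol gradient in 0.05 M ammonium formate pH 3.4 at 1 ml/min. ESI positive-ion MS and UV/Vis spectra taken from the peaks. Glucuronide confirmed by 60 min further treatment with 1000 U E. coli β-glucuronidase.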

[2] = system: Liver microsome; test: Drug metabolism in human liver microsomes assessed as ratio of Vmax to Km for glucuronidation per mg of protein after 60 mins by Michaelis-Menten equation in presence of 3 mM UDP-GlcUA; type: ADME; conditions: 1 h
How it was run: (§1)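 Recombinant UGT membrane protein (5 μg; His-tagged UGT1A levels normalized by anti-His Western blot) or single-donor microsomes (20 μg) incubated with substrate 5–1000 μM and 3 mM UDP-GlcUA in […] pH 7.4, 5 mM MgCl2, 5 mM saccharolactone, 2% DMSO, 60 min, 37°C. Ethanol stop, centrifuged, HPLC-UV. Initial velocities fitted to Michaelis-Menten, Hill or substrate-inhibition models; three determinations.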

[3] = target: T2, UDP-glucuronosyltransferase 1A1 (Homo sapiens, UniProt P22309); test: Drug metabolism assessed as human recombinant UGT1A1-mediated compound formation treated with C-1305 for 60 mins by ESI-MS/UV-vis spectroscopy in presence of 3 mM UDP-GlcUA; type: ADME; conditions: recombinant enzyme, 1 h
T2 sequence (P22309 whole entry): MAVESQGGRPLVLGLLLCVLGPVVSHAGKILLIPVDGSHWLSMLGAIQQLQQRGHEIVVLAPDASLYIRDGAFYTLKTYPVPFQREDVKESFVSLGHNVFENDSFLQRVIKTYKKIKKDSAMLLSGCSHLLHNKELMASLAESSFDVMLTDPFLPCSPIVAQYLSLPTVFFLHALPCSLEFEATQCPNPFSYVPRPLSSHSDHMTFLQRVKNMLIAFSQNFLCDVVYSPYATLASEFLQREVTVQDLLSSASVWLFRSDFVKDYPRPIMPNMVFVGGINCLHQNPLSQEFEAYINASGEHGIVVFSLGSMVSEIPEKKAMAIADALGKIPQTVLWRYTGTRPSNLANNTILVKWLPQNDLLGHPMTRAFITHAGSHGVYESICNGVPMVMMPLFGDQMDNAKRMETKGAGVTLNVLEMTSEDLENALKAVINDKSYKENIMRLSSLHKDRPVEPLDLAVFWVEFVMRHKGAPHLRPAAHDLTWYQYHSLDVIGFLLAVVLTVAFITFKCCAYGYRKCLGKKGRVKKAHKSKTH
How it was run: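 Recombinant human UGT1A1 or UGT1A9 (5 μg protein), or single-donor human liver or intestinal microsomes (20 μg), incubated in Tris-HCl pH 7.4 with 5 mM MgCl2, 5 mM saccharolactone, 2% DMSO and 100 or 200 μM substrate. Started with UDP-GlcUA, 60 min at 37°C, in triplicate. Product identified by HPLC with positive-ion ESI-MS and UV/Vis spectra, and confirmed by β-glucuronidase hydrolysis.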

[4] = Drug metabolism in human ileum microsomes assessed as glucuronidation activity at 0.1 mM for 60 mins in presence of 3 mM UDP-GlcUA; type: ADME; conditions: 1 h, 100 µM
How it was run: (§2)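 Microsomes from single donors (20 μg protein) incubated with 0.1 mM substrate and 3 mM UDP-GlcUA for 60 min at 37°C in Tris-HCl pH 7.4 buffer with 5 mM MgCl2, 5 mM saccharolactone and 2% DMSO. Glucuronide measured by HPLC; donor data summarized as box-and-whisker plots.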

[5] = target: T3, UDP-glucuronosyltransferase 1A3 (Homo sapiens, UniProt P35503); test: Activity of human recombinant UGT1A3 expressed in baculovirus-infected Sf9 cells assessed as glucuronidation activity per mg of protein at 100 to 200 uM after 60 mins in presence of 3 mM UDP-GlcUA; type: ADME; conditions: sf9, 1 h
T3 sequence (P35503 whole entry): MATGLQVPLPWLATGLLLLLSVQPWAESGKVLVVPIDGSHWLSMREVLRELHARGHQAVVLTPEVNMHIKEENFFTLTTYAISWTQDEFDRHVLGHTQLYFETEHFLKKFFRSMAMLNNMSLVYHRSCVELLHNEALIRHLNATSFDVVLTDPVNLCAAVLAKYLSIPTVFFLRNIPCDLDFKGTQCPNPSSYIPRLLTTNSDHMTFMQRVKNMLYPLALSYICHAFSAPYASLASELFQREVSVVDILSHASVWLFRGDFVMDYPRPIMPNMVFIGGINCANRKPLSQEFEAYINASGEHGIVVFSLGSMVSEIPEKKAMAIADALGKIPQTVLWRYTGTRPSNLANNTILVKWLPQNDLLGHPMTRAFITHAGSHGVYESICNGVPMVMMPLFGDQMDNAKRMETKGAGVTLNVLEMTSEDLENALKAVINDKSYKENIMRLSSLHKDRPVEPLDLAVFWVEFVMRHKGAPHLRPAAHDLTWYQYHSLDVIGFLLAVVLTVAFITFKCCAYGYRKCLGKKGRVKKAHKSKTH
How it was run: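 Screening: 5 μg recombinant UGT protein (His-tag levels normalized) in Tris-HCl pH 7.4, 5 mM MgCl2, 5 mM saccharolactone, 2% DMSO to permeabilize membranes. Substrate at 100 or 200 μM, added in water. Started with 3 mM UDP-GlcUA, 60 min at 37°C, stopped with ethanol, then centrifuged. Glucuronide quantified by reversed-phase C18 HPLC against the substrate response; triplicates.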

[6] = Drug metabolism in human intestinal microsomes assessed as glucuronidation per mg of protein after 60 mins by Michaelis-Menten equation in presence of 3 mM UDP-GlcUA; type: ADME, Intestine, Microsome; conditions: 1 h; how it was run: as §1
[7] = Drug metabolism in human small intestine microsomes assessed as glucuronidation activity at 0.1 mM for 60 mins in presence of 3 mM UDP-GlcUA; type: ADME; conditions: 1 h, 100 µM; how it was run: as §2

Row | Drug metabolism [3] | SMILES | Drug metabolism [1] | Vmax/Km [2] | Drug metabolism [4] | Drug metabolism [5] | Vmax [6] | Drug metabolism [7]
1 | metabolite_detected | CN(C)CCCNc1ccc2nnn3c4ccc(O)cc4c(=O)c1c23 | metabolite_detected | 5.4 µL/min | metabolite_detected | < 0.1 nmol/min/mg | 0.413 nmol/min/mg | metabolite_detected
2 |  | CCN(CC)CCNc1ccc2ncn3c4ccc(O)cc4c(=O)c1c23 [C-1311] | metabolite_detected | 4 µL/min | metabolite_detected | < 0.1 nmol/min/mg | 0.823 nmol/min/mg | metabolite_detected
